Rows were chosen to be rich in hits. Some 1.4% of all compounds tested hit in one or more screens of this group.
MT1-MMP act inh = MT1-MMP (human) activation inhibition. P50281. HT1080 RFP-PRO-GFP cells, GFP/RFP ratio fluorescence, overnight; percent of plate control window, DMSO zero. GFP/RFP ratio change, % at 20 µM. 0.061% of 360,000 active;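 active = GFP/RFP ratio change of at least 30% with cell ATP level not reduced by more than half and red fluorescence within 50% of control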
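system = RFP-PRO-GFP reporter HT1080 cells | dosing = 20 µM single dose, 1% DMSO | timing = overnight cell settling, then overnight compound exposure, 37 °C, 5% CO2 | read-out basis = GFP/RFP fluorescence ratio | controls = DMSO and RFP-L50D-GFP cell wells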
hiPSC survival = hiPSC single-cell survival enhancement; ATPlite luminescence; 100% = ROCK inhibitor wells, 0% = DMSO; survival enhancement, % at 20 µM; 0.044% of 360,000 active; in the data active = survival enhancement above about 18%;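 note: cells exposed to compounds for 16 hours before the ATP read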
NRP1-CendR mod = modulators of CendR peptide binding to human neuropilin-1; O14786; FAM-RPARPAR peptide binding to NRP-1, fluorescence polarization; inhibition, % at 25 µM; 0.85% of 360,000 active; AID 602438;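 active = inhibition or corrected inhibition above about 18%, plus a signal ratio from 0.5 to 1.5, limit read from the data, passing the limit was not always enough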
Target sequence (O14786 whole entry, looked up): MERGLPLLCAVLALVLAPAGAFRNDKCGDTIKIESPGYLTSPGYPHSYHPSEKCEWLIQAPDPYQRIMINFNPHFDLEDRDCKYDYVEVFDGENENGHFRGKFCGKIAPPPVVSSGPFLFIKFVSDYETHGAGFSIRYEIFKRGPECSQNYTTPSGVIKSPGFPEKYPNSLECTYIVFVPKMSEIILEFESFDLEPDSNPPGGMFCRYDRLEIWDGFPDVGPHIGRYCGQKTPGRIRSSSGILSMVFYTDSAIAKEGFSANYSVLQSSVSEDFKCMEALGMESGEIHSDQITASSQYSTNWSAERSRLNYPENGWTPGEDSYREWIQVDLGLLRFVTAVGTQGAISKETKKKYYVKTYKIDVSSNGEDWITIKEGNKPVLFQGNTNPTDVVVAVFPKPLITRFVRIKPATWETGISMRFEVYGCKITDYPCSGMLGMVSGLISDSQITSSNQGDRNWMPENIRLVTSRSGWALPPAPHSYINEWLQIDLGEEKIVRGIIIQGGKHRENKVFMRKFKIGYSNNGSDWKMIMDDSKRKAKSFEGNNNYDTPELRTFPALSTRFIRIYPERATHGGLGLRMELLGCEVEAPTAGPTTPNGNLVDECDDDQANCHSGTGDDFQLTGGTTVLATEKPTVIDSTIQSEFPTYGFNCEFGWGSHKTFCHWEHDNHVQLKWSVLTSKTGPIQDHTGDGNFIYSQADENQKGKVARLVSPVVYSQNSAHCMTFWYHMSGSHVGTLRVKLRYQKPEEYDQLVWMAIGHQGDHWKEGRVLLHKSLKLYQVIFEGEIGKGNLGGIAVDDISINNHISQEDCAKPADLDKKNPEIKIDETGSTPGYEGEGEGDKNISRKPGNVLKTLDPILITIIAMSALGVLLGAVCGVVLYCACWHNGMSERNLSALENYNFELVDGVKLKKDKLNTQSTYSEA
SKN-1 inh = blocks SKN-1 activity in C. elegans. C. elegans VP596 Pgst-4::GFP/RFP ratio, acrylamide-induced, 24 h. inhibition, % at 21.8 µM. 0.49% of 360,000 active. AID 624304;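 active = interference check ratio from 0.5 to 1.5 plus GFP to RFP signal ratio inhibition reaching or exceeding a fixed threshold, cut at about 30% in these data, passing the limit was not always enough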
* = called active by the depositor; x = no result given.

SMILES	MT1-MMP act inh	hiPSC survival	NRP1-CendR mod	SKN-1 inh
O=C(CSc1n[nH]c(-c2ccccn2)n1)Nc1ccc(F)cc1	2	0	-4	-5
CC(CN1CCOCC1)OC(=O)c1ccccc1 (stereo not drawn)	0	0	-4	-14
Clc1ccc(-c2nnc(-c3ccco3)o2)cc1	0	1	13	74*
Cn1cc(CNC(=O)C2CCC(=O)N(Cc3cccc(C(F)(F)F)c3)C2)cn1 (stereo not drawn)	-1	0	12	9
CCC(=O)Nc1cccc(NC(=O)CN2CCN(c3ccccc3OC)CC2)c1	3	-2	6	-14
O=C(/C=C/Sc1ccccc1)c1ccc(Cl)cc1	-23	-2	5	36*
COCC(=O)OC1CCn2c1nc1c2C(=O)C(C)=C(NC(C)=O)C1=O (stereo not drawn)	-24	-3	45*	1
O=C(NCCC1=CCCCC1)c1ccc(=O)oc1	-11	-1	51*	-20
COC(=O)c1nc(-c2ccccc2)oc1N(C)C	2	-1	-12	32*
c1ccc(-c2nc(N3CCOCC3)sc2-c2ccccc2)cc1	-3	0	0	15
O=C(NNC(=O)c1ccccc1Br)c1cccs1	3	-1	25*	0
O=C(Cc1ccccc1)NCCc1cccc(Cl)c1	4	1	26*	-11
COCC(C)n1c(C)cc(C(=O)COC(=O)c2ccc3c(c2)NC(=O)CS3)c1C (stereo not drawn)	1	0	30*	1
COC(=O)c1cccc(NC(=O)c2cccc(OC)c2)c1	1	-3	23*	14
CC(=O)Nc1cc2c3c(c1)CCC(=O)N3CCC2	-1	0	12	-4
COc1ccc(N=Nc2cc(C)c(O)c(CN3CCCCC3)c2)cc1	15	0	-7	50*
O=C(NCc1nc2ccccc2[nH]1)C1=C[C@H](C2CCCCC2)C[C@H](OCc2ccc(CO)cc2)O1	-8	-2	10	39*
CN(C)c1ccc(C=C2C=Cc3ccccc32)cc1	3	-4	-12	3
CCCCNC(=O)c1nc(C2CCNCC2)oc1-c1ccccc1	0	x	2	1
Cc1ccc(CCNC(=O)C2CC(=O)N(C3CCCCC3)C2)cc1 (stereo not drawn)	-2	0	-4	9
Cc1ccc(NC(=O)CC2SC3=NCCCN3C2=O)c(C)c1 (stereo not drawn)	-32	3	2	26
CNC(=S)Nc1ccc(N2CCCC2)c(S(=O)(=O)Nc2ccc(OC)cc2)c1	-2	-2	42*	10
C=CC[n+]1ccc(/C=C2\C=Cc3cc(C)ccc3N2CC)c2ccccc21	61*	-3	13	38*
COC(=O)CCC(=O)Nc1cccc2c(NC(=O)CCC(=O)OC)cccc12	2	6	21*	4
Cc1ccc(C2=NNC(C(O)C(O)C(O)C(O)CO)S2)cc1 (stereo not drawn)	-6	2	1	6
SMILES	MT1-MMP act inh	hiPSC survival	NRP1-CendR mod	SKN-1 inh
CCN(C[C@H]1N[C@@](CC)(C(=O)OC)[C@H]2C(=O)N(C)C(=O)[C@@H]12)C(=O)Nc1ccccc1	-1	0	-2	-7
Clc1ccccc1-c1nc(-c2ccc(Br)o2)no1	-6	1	11	67*
COc1cc(CNC(=O)c2cc(-c3cc(F)ccc3OCC3CCCO3)n[nH]2)cc(OC)c1 (stereo not drawn)	4	0	11	-6
COc1ccc(/C=N/Nc2nc(Nc3ccccc3)nc(N3CCCCC3)n2)cc1OC	8	-2	5	37*
Brc1ccc(-c2cnc(-c3cccs3)o2)cc1	-3	-2	17	89*
CCN(CC)C(=O)Cn1cc(S(=O)(=O)CC(=O)NCc2ccccc2)c2ccccc21	-1	0	-2	0
O=[N+]([O-])c1cc(Cl)ccc1-c1nc(-c2ccccc2)no1	-3	-2	10	19
N#CC1(C#N)C(C(N)=O)C1c1ccccc1 (stereo not drawn)	-7	0	-54	9
C[C@@H]1CC=C[C@H]2[C@H]1C(=O)N(Cc1ccccc1)[C@H]2c1ccc(-c2ccc(N(C)C)cc2)cc1F	-7	-1	14	23
COc1ccc(C2=NOC(C(=O)NCc3ccco3)C2)cc1 (stereo not drawn)	-6	0	2	16
Cc1ccc(NC(=O)c2cc(-c3cc(F)ccc3OCC3CCCO3)n[nH]2)cc1NS(C)(=O)=O (stereo not drawn)	-3	2	28*	15
COc1ccc2nc3c(cc2c1)c(NC(=O)c1cccs1)nn3CC(C)C	-9	-2	45*	18
COc1ccc(CNC(=O)c2ccccc2[N+](=O)[O-])cc1	1	-2	26*	9
CCC(=O)Nc1cc2c3c(c1)CCC(=O)N3CCC2	-1	-1	26*	10
CCN(CC)c1ccc(/C=c2\sc3nc4ccccc4n3c2=O)c(O)c1	-50	-1	-36	45*
CCc1ccc(C(=O)NNC(=O)c2cc(S(=O)(=O)N(C)C)ccc2N2CCCC2)cc1	2	0	12	15
Clc1ccccc1-c1cc2nc(NCCCn3ccnc3)ccn2n1	7	2	2	12
O=S(=O)(NCC(c1ccc2c(c1)OCO2)N1CCOCC1)c1ccc(Cl)cc1 (stereo not drawn)	-5	0	-5	6
CC(C)N1CC2=C(OC(N)=C(C#N)C2c2cccnc2)/C(=C/c2cccnc2)C1 (stereo not drawn)	1	-1	26*	30
C(=C\c1nc(-c2cccnc2)no1)/c1ccccc1	1	1	3	66*
O=c1[nH]nc(Cc2ccccc2)c2ccccc12	7	3	7	1
CC1CN(CC(=O)Nc2cccc(C(=O)Nc3cccc(C(F)(F)F)c3)c2)CC(C)O1 (stereo not drawn)	-2	2	12	18
Cn1c(SCC(=O)Nc2ccc(F)cc2)nc2c(c1=O)SCC2	-2	0	24*	11
CCN1CCN(c2ccc(S(=O)(=O)N3CCOCC3)cc2NC(=O)c2cc(Cl)nc3ccccc23)CC1	2	0	3	4
COc1ccc(NC2CC(=O)N(CCc3ccccc3)C2=O)cc1 (stereo not drawn)	0	-4	-2	38*
SMILES	MT1-MMP act inh	hiPSC survival	NRP1-CendR mod	SKN-1 inh
CCOC(=O)C(C)Sc1ncnc2c1nnn2-c1ccc(F)cc1 (stereo not drawn)	-2	4	1	-2
Fc1ccc(-c2csc(N3CCSCC3)n2)cc1	1	-1	6	41*
COc1ccc(C2C3=C(N=C4SCC(=O)N42)c2ccccc2CC3)cc1OC (stereo not drawn)	0	2	-17	48*
S=c1[nH]nc(-c2ccco2)n1/N=C/c1ccc(Cl)c(Cl)c1	x	-1	3	-2
CC1(c2ccccc2Cl)NC(=O)N(CC(=O)N2CCc3ccccc3C2)C1=O (stereo not drawn)	0	0	-8	10
O=C(Nc1ccc(-c2nnc3n2CCCCC3)cc1)c1ccco1	-1	-3	34*	7

Source: PubChem BioAssay (Sanford-Burnham Center for Chemical Genomics)
